Laboratory results: ChEMBL document CHEMBL4020730, “Synthesis and biological evaluation of selective tubulin inhibitors as anti-trypanosomal agents” (Bioorg Med Chem, 2017)

How the values were obtained:
[1] = test system: Trypanosoma brucei brucei; experiment: Anti-parasitic activity against bloodstream form of Trypanosoma brucei brucei Lister 427 after 48 hrs by MTS assay; format: functional; settings: Lister 427, 48 h
Method in brief: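 Bloodstream-form parasites grown in HMI-9 with 10% FBS at 37 °C, 7.5% CO2. 5,000 cells per well exposed to a range of compound concentrations, 0.1% DMSO, for 48 hrs at 37 °C. MTS (5% PMS) then added for 3 hrs at 37 °C, formazan read at 490 nm. Quadruplicate data normalized and fitted to a dose-response curve for IC50.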

HEK293 = experiment: Cytotoxicity against HEK293 cells assessed as reduction in cell viability after 48 hrs by MTT assay; format: cell-based; settings: Homo sapiens, HEK293, 48 h
Method in brief: (§1)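 Cells kept in RPMI1640 with 10% heat-inactivated FBS, L-glutamine, pyruvate and pen-strep at 37 °C, 5% CO2. 3000 cells per well seeded for 24 hrs, then given a range of compound concentrations (DMSO final ≤0.1%) for 48 hrs. 0.5 mg/ml MTT for 2 hrs at 37 °C, dye dissolved in DMSO, absorbance at 570 nm. Quadruplicates normalized and fitted to a dose-response curve.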

[2] = Cytotoxicity against mouse […] cells assessed as reduction in cell viability after 48 hrs by MTT assay; format: cell-based; method in brief: as §1
[3] = Selectivity index, ratio of IC50 for HEK293 cells to IC50 for bloodstream form of Trypanosoma brucei brucei Lister 427; format: toxicity; settings: human, read-out: Ratio IC50
[4] = Selectivity index, ratio of IC50 for mouse […] cells to IC50 for bloodstream form of Trypanosoma brucei brucei Lister 427; format: toxicity; settings: read-out: Ratio IC50
[5] = test system: Trypanosoma brucei brucei; experiment: Inhibition of tubulin polymerization in Trypanosoma brucei brucei Lister 427 incubated for 7 hrs by Western blot analysis
Method in brief: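 Parasites treated with 0.5% DMSO or different doses of compound for 7 hrs. Cells washed in TDB buffer pH 7.4, then lysed in Pipes pH 6.8 buffer with 0.2% Triton X-100 for 5 mins at 30 °C. Supernatant (soluble) and pellet (polymerized) fractions separated by centrifugation. Lysate from equal cell numbers run on 10% SDS-PAGE, western blot with TAT-1 tubulin antibody.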

Structure (SMILES) | IC50 [1] [µM] | IC50 (HEK293) [µM] | IC50 [2] [µM] | selectivity ratio [3] | selectivity ratio [4] | inhibition [5]
CN(c1ccc(NC(=O)c2cc(C(F)(F)F)cc(C(F)(F)F)c2)cc1OCc1cccc(C(=N)N)c1)S(C)(=O)=O | > 50 | > 500 | > 500 | > 10 | > 10 | –
CN(c1ccc(NC(=O)c2cc(C(F)(F)F)cc(C(F)(F)F)c2)cc1OCc1cccc(C(F)(F)F)c1)S(=O)(=O)Cc1ccccc1 | 2.08 | 59.8 | 69.5 | 33 | 29 | –
CCCCCCOc1cc(NC(=O)c2cc(C(F)(F)F)cc(C(F)(F)F)c2)ccc1N(C)S(C)(=O)=O | 23 | > 500 | > 500 | > 22 | > 22 | –
CN(c1ccc(NC(=O)c2ccc(C(F)(F)F)cc2C(F)(F)F)cc1OCc1cccc(C(F)(F)F)c1)S(=O)(=O)Cc1ccccc1 | 1.78 | 176 | 20.5 | 12 | 99 | –
Cc1ccc(C(F)(F)F)cc1COc1cc(NC(=O)c2cc(C(F)(F)F)cc(C(F)(F)F)c2)ccc1N(C)S(C)(=O)=O | 15.6 | > 500 | > 500 | > 32 | > 32 | –
CN(c1ccc(NC(=O)c2ccc(C(F)(F)F)cc2C(F)(F)F)cc1OCc1ccccc1C(F)(F)F)S(=O)(=O)Cc1ccccc1 | 10.5 | > 500 | 158 | 15 | > 48 | –
CN(c1ccc(NC(=O)c2ccc(C(F)(F)F)cc2C(F)(F)F)cc1OCc1ccccc1C(F)(F)F)S(C)(=O)=O | 13.3 | 34.8 | > 500 | 3 | > 38 | –
CN(c1ccc(NC(=O)c2cc(C(F)(F)F)cc(C(F)(F)F)c2)cc1OCc1ccc(C(F)(F)F)cc1)S(=O)(=O)Cc1ccccc1 | 3.39 | 293 | > 500 | > 147 | 86 | –
CN(c1ccc(NC(=O)c2cc(C(F)(F)F)cc(C(F)(F)F)c2)cc1OCc1cccc(C(F)(F)F)c1)S(C)(=O)=O | 8.58 | 54 | > 500 | 6 | > 58 | –
CCS(=O)(=O)N(C)c1ccc(NC(=O)c2ccc3c(c2)OCO3)cc1OCc1cccc(C#N)c1 | 23.5 | > 500 | > 500 | > 21 | > 21 | –
CN(c1ccc(NC(=O)c2cc(C(F)(F)F)cc(C(F)(F)F)c2)cc1OCc1ccccc1C(F)(F)F)S(=O)(=O)Cc1ccccc1 | 7.13 | > 500 | > 500 | > 70 | > 70 | –
CN(c1ccc(NC(=O)c2cc(C(F)(F)F)cc(C(F)(F)F)c2)cc1OCc1ccccc1C(F)(F)F)S(C)(=O)=O | 9.85 | > 500 | > 500 | > 51 | > 51 | –
CCCCCCOc1cc(NC(=O)c2cc(C(F)(F)F)cc(C(F)(F)F)c2)ccc1N(C)S(=O)(=O)Cc1ccccc1 | 7.81 | 69.9 | 13.3 | 2 | 9 | –
CN(c1ccc(NC(=O)c2ccc(C(F)(F)F)cc2C(F)(F)F)cc1OCc1cccc(C(F)(F)F)c1)S(C)(=O)=O | 8.42 | 80.6 | > 500 | 10 | > 59 | –
Cc1ccc(C)c(COc2cc(Nc3nccc(N)n3)ccc2N(C)S(C)(=O)=O)c1 | > 50 | > 500 | > 500 | > 10 | > 10 | –
Cc1ccc(C(F)(F)F)cc1COc1cc(NC(=O)c2ccc(C(F)(F)F)cc2C(F)(F)F)ccc1N(C)S(C)(=O)=O | 13 | 102 | > 500 | 8 | > 38 | –
CCCCCCOc1cc(NC(=O)c2ccc(C(F)(F)F)cc2C(F)(F)F)ccc1N(C)S(C)(=O)=O | 30.1 | > 500 | > 500 | > 17 | > 17 | –
CN(c1ccc(NC(=O)c2ccc(C#N)cc2)cc1OCc1ccc(C(F)(F)F)cc1)S(=O)(=O)Cc1ccccc1 | 0.07 | > 500 | > 500 | > 7140 | > 7140 | Dose-dependent effect
